# CHOP inh – inhibitors of CHOP promoter induction, primary screen, cell-based, unfolded protein response, luciferase reporter. inhibition, % at 10 µM. CHO-K1 CHOP-promoter luciferase, tunicamycin-induced, 15-18 h. hit rate 3.8% among 220,000. AID 2732, 2010;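 active means compounds that reduced the stress-induced luciferase reporter signal by more than about 70% of percent inhibition, limit read from the data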;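 further: 0% = tunicamycin plus vehicle and 100% = wells without tunicamycin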
# b-catenin transl – modulators of beta-catenin nuclear translocation, primary screen, imaging, HeLa cells, immunofluorescence, high-content. nuclear translocation activity, % at 5 µM. hit rate 0.3% among 190,000;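 active means nuclear translocation activity above 50% at 5 µM, with a well cell count of 50 or more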;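 further: per-cell ratio of nuclear to cytoplasmic median beta-catenin stain intensity; plate controls were DMSO negative control for no effect and GSK-3 inhibitor IX positive control for full effect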
#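 Test system: human HeLa cells, endogenous beta-catenin. Times: 24 h compound exposure, 37°C. Measured by: beta-catenin immunofluorescence imaging with DAPI.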
# Dynein cargo inh – inhibitors of GR-EGFP nuclear translocation, primary screen, dynein cargo transport inhibitor project, imaging, high-content, 3617.4 mouse cells; z-score, hits read low; hit rate 0.47% among 220,000; AID 1381, 2008; test concentration mostly 20 µM; stimulated with dexamethasone, 1 µM; active compounds read low;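 active means plate z-score of nuclear minus cytoplasmic receptor signal below a set negative limit, without overly bright fluorescence or cell loss, cut at about -3.5 in these data, passing the limit was not always enough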;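 further: z-score of nuclear minus cytoplasmic ring GR-EGFP intensity difference per well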
#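 Buffer or medium: tetracycline-free induction medium containing charcoal-stripped FBS / Reagent: dexamethasone agonist, 1.0 µM final, for 30 min / Technique: automated 10x imaging of fixed Hoechst-stained cells / Times: induction 48 h, compound 1 h, agonist 30 min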
# L major viab – Leishmania major promastigote growth inhibition, primary screen | Leishmania major promastigotes, resazurin fluorescence viability | inhibition, % at 10 µM | hit rate 9% among 200,000; in the data active means inhibition above about 50%;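 further: promastigotes grown with compound for 44 hours at 28 °C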
# MT stabilize HCS – microtubule stabilizers in HeLa cells, primary screen, imaging, high-content imaging; % tubulin-high responders, % at 10 µM; hit rate 0.83% among 200,000; HeLa tubulin immunostaining HCS, 24 h; share of cells brighter than vehicle mean+2SD;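 active means plate Z-score above 3 for both tubulin-high and condensed-nucleus cell shares, with cell loss under 80%, at 10 µM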;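 further: anti alpha tubulin signal scored within the nucleus-defined area of each cell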
# Autophagy mod – autophagy modulators in MEF cells, primary screen, imaging, high-content, MEF GFP-LC3; AID 463193, 2010; MEF GFP-LC3 puncta imaging; test concentration mostly 10 µM; hit rate 0.98% among 190,000; calls only at 10 µM (by protocol);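 active means percentage of spot-positive cells more than 3 SD above its plate mean, without a fluorescence outlier flag or 80% toxicity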;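 further: spot-positive cell cutoff set from DMSO-treated cells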
# * = called active by the depositor; i = inactive; x = not tested or not shown; + = active, no number. A selection: hits, their analogues and other compounds. The true share with any hit is near 12%.
SMILES,CHOP inh,b-catenin transl,Dynein cargo inh,L major viab,MT stabilize HCS,Autophagy mod
Cc1sc2nc(C(C)C)nc(SCC(=O)N3c4ccccc4CC3C)c2c1C (centres undefined),36,0,0.9,94*,5,+
Cc1ccc(NC(=O)Nc2ccc([N+](=O)[O-])cc2)nc1,70*,-2,0.26,2,2,i
CCOc1ccc(-n2c(-c3ccccc3)c[n+]3c2CCC3)cc1,6,5,0.34,94*,4,i
S=C(NCCCN1CCOCC1)N1CCN(c2nc(-c3ccc(Cl)cc3)cs2)CC1,88*,-2,-1.2,76*,2,i
COc1ccc2c(c1OC)CN1CCc3cc4c(cc3[C@@H]1[C@@H]2O)OCO4,13,-5,-0.49,-1,2,i
CCOC(=O)C1(CCOC)CCN(Cc2nc(C(C)C)cs2)CC1,-7,0,0.34,-5,1,i
Cc1cc(C(=O)CSc2nnnn2-c2ccc(O)cc2)c(C)n1Cc1ccc2c(c1)OCO2,62,1,-0.53,17,2,i
CCn1ncc(CN2CCN(Cc3cccc(OC)c3)C(CCO)C2)c1C (centres undefined),20,0,2.1,0,4,i
Cn1c[n+](C)cc1-c1ccc(/C(N)=N/O)cc1,-27,0,2.1,8,3,i
C=CCOc1ccc(/C=N/N2C(=O)C(CC(=O)Nc3ccc(F)cc3F)SC2=NC)cc1 (centres undefined),70*,0,0.86,2,1,i
Cc1cc(NC(=O)c2noc3c2CCCC3)no1,24,x,0.71,-6,3,+
CN1CCN(c2ccc(Cl)cc2NC(=O)/C=C/c2cccc(F)c2)CC1,9,1,-0.42,45,8,i
CCc1cccc(NC(=O)CCSCCC(=O)Nc2cccc(CC)c2)c1,-4,2,-0.19,-3,2,i
Cn1c(C(=O)N2CCN(c3nc4ccccc4s3)CC2)cc2sccc21,60,-10,-0.63,-2,2,i
CC(C)c1cc(C(=O)N2CCCC(CCC(=O)NCc3ccccc3F)C2)n(C)n1 (centres undefined),11,1,1,3,3,i
COC(=O)c1sc2ccccc2c1-n1cccc1C(=O)C(=O)Nc1ccc(Cl)cc1,-20,x,-0.4,3,40*,i
Cc1ccc(C(=O)c2cc([N+](=O)[O-])ccc2N2CCN(C)CC2)cc1,-2,71*,-0.56,11,41*,i
CCOc1ccc(N2C(=O)CC(N3CCN(c4ccc(C(=O)c5ccncc5)cc4)CC3)C2=O)cc1 (centres undefined),x,x,-0.35,77*,3,i
CCOC(=O)Cc1nnc(NC(=O)CSc2nc3ccccc3[nH]2)s1,-1,-1,-1.1,x,x,x
C/C(CC(=O)Nc1cccnc1)=N\NC(=O)C(C)Oc1ccc(Cl)cc1Cl (centres undefined),16,1,-0.37,x,x,x
CC(=O)NS(=O)(=O)c1ccc(NC(=O)CN2C(=O)C3C4C=CC(C4)C3C2=O)cc1 (centres undefined),-21,-2,0.47,-1,2,i
COc1cc2[nH]c(=O)n(CCC(=O)N3CCN(Cc4ccccc4)CC3)c(=O)c2cc1OC,-12,-2,-0.5,-3,2,i
Cc1cccc2sc(NC(=O)C3CCN(S(=O)(=O)c4cc([N+](=O)[O-])ccc4Cl)CC3)nc12,70*,1,0.44,90*,6,i
COc1cc2c(cc1OC)C1Cc3ccc(OC)c(OC)c3CN1CC2 (centres undefined),12,2,-0.34,95*,2,i
Cc1ccc(S(=O)(=O)c2c(C)cc(C)nc2Cl)c(C)c1,1,1,2.8,101*,2,i
SMILES,CHOP inh,b-catenin transl,Dynein cargo inh,L major viab,MT stabilize HCS,Autophagy mod
CS(=O)(=O)Nc1ccc(C(=O)NCCSCc2c(F)cccc2Cl)cc1,20,3,-0.65,-3,2,i
Cn1cc(CN2C[C@]3(C)C[C@H]2CC(C)(C)C3)c(-c2ccc3c(c2)OCCO3)n1,15,2,-0.27,4,4,i
O=C(OCc1cncs1)c1cccs1,-11,0,0.85,-5,4,i
COCCNC(=O)c1cc(-c2ccccc2OC)on1,27,3,0.11,-8,31*,x
NC(=NCCc1ccccc1)NS(=O)(=O)c1ccc2ccccc2c1,22,1,-0.83,7,2,i
COc1ccc(-c2nn(-c3ccccc3)cc2/C=N/NC(=O)c2cccc(S(=O)(=O)Nc3ccccc3OC)c2)cc1,17,0,1.4,52*,3,i
COc1ccc(OC)c(C(=O)N2CCC(C(=O)c3ccc(F)cc3)CC2)c1,30,-2,-0.6,-1,3,i
COc1cc(/C=C2\CCCc3c2nc2ccccc2c3C(=O)O)cc(OC)c1O,5,-2,1.1,x,x,x
O=C(NC(C(=O)N/N=C/c1c2ccccc2cc2ccccc12)c1n[nH]c(=O)c2ccccc12)c1ccccc1 (centres undefined),-8,9,-0.6,93*,4,i
C=C1CCN([C@H](C(=O)OCc2cccc(C)c2)C(C)C)S(=O)(=O)c2ccccc21,14,0,0.6,x,x,x
CN(CC(=O)Nc1ccc(F)cc1)C(=O)COc1ccc(C(=O)c2ccccc2)cc1,30,0,0.31,4,5,i
Cc1ccc(CN=C(N)Nc2nc(C)cc(C)n2)cc1,-4,42,-0.79,35,12*,i
CCOC(=O)C1(CCc2ccccc2)CCN(Cc2ccn[nH]2)CC1,-1,-2,-0.79,12,3,i
CN1C(=O)/C(=C/C=C2/CCCN2C)N(C)C1=S,-26,2,-0.74,-1,3,i
Cc1cc2ccccc2n1CCNC(=O)Cc1cccc2ccccc12,71*,3,-0.93,21,5,i
CCN(CCCNC(=O)c1ccc(N2CCCC2=O)cc1)c1cccc(C)c1,29,0,1.1,79*,2,i
CCN(CC(=O)NC(c1ccccc1)c1ccccc1)Cc1nc2ccccc2c(=O)[nH]1,-1,0,0.35,54*,3,i
CCCCCCC1CC(CC(=O)Nc2ccc([N+](=O)[O-])cc2)C(=O)O1 (centres undefined),95*,1,-0.63,-7,2,i
COc1ccc2c(c1)N(S(=O)(=O)c1ccccc1)CCC2=O,-13,1,0.061,-3,3,i
O=C(C1=C(O)C(=O)N(Cc2cccnc2)C1c1ccccn1)c1cccs1 (centres undefined),-6,0,-0.32,-6,3,i
COc1ccc(CNC(=O)c2cc3c(s2)CN(Cc2ccccc2)C3)cc1,6,-1,-0.25,1,2,i
CCS(=O)(=O)N1Cc2ccccc2CC1C(=O)Nc1cccc(C)c1 (centres undefined),-8,2,-1,8,2,i
CCOc1cc(/C=N/n2cnnc2)ccc1OS(=O)(=O)c1ccccc1,8,1,1.4,69*,2,i
CC1=C(C(=O)Nc2ccccc2)C(c2ccco2)C(C#N)=C(SCC(=O)Nc2cccc(C)c2C)N1 (centres undefined),34,-2,1.1,9,5,i
